Laboratory results reported in ChEMBL document CHEMBL1146933, “In silico identification of novel EGFR inhibitors with antiproliferative activity against cancer cells” (Bioorg Med Chem Lett, 2006).
Activity calls are given as the source filed them. The rule behind the calls is not given here.

Tests used:
[1] = biological target: T1, Epidermal growth factor receptor (Homo sapiens, UniProt P00533); experiment: Inhibition of EGFR kinase activity at 100 uM in presence of 2.5 uM ATP; set-up: scale not given: the % may be the effect or the level left
T1 sequence (P00533 whole entry): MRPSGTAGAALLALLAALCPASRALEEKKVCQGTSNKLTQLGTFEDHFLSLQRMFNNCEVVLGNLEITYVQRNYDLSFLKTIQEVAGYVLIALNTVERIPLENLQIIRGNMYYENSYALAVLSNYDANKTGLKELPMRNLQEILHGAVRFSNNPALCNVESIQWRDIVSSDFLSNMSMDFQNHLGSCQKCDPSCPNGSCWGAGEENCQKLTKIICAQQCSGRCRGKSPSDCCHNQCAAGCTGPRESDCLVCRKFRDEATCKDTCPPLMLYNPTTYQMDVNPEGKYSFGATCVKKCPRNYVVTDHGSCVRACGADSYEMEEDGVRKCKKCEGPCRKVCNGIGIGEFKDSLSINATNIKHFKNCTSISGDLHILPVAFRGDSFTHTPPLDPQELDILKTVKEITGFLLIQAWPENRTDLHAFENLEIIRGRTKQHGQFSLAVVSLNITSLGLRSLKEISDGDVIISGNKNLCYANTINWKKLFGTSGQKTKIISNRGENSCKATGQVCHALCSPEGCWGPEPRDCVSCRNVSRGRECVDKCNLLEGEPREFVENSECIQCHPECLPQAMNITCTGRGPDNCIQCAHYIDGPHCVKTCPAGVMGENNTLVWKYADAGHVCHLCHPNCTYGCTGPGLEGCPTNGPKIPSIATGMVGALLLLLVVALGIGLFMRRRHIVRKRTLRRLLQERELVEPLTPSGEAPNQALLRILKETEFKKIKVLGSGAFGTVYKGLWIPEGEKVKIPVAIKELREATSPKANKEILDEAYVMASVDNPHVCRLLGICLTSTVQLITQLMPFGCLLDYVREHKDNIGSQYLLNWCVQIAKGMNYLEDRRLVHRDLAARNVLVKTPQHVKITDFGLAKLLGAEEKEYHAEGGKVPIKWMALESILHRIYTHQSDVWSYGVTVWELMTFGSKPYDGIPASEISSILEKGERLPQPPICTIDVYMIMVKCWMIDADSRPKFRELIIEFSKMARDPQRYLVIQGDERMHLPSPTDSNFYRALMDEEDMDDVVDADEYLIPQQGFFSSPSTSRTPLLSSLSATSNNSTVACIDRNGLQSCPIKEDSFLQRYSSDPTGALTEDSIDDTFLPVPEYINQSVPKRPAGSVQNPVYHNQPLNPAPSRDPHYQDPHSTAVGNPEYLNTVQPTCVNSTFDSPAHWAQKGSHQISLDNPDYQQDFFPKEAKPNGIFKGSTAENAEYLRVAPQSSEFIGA
In short: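 EGFR purified from A431 cells, pre-incubated 30 min with 100 µM compound before kinase activity measurement. ATP held at 2.5 µM, four times below the Km for this enzyme preparation. Control was 2% DMSO. Mean ± standard deviation from 2–5 experiments in triplicate.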

MDA-MB-468 = experiment: Antiproliferative activity against MDA-MB-468 cells at 50 uM by MTT assay; type: functional, cell-based; conditions: Homo sapiens
BT-474 = experiment: Antiproliferative activity against BT474 cells at 50 uM by MTT assay; type: functional, cell-based; conditions: Homo sapiens
A-431 [2] = experiment: Antiproliferative activity against A431 cells by MTT assay; type: functional, cell-based; conditions: Homo sapiens
In short: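 A431 cells grown with increasing compound concentrations; proliferation measured by MTT 48 h after treatment. Two experiments performed in triplicate.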

MDA-MB-435 = experiment: Antiproliferative activity against MDA-MB-435 cells at 50 uM by MTT assay; type: functional, cell-based; conditions: Homo sapiens
[3] = biological target: T1, Epidermal growth factor receptor; experiment: Inhibition of EGFR kinase activity at 10 uM; set-up: scale not given: the % may be the effect or the level left
A-431 [4] = experiment: Antiproliferative activity against A431 cells at 50 uM by MTT assay after 48 hrs; type: functional, cell-based; conditions: Homo sapiens
In short: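 A431 cells exposed to 50 µM compound for 2 days; viability read by MTT. Controls grown in 0.5% DMSO. Values are percentage of control, mean ± standard deviation from three experiments run in quadruplicate.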

[5] = biological target: T1, Epidermal growth factor receptor; experiment: Inhibition of EGFR kinase activity
In short: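 EGFR purified from A431 cells, incubated with compound at varying concentrations for 30 min at room temperature. Kinase reaction then started with ATP/MgCl2 and run 30 min at 30 °C. Activity expressed as percent of inhibitor-free control; mean ± standard deviation from 1 to 3 experiments in triplicate.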

`O=NC1=C(NNc2ccccc2)C(=O)c2ccccc21` was tested, and the Activity [1] was 50.3%, the Activity (MDA-MB-468) was “Active” and the Activity (BT-474) was “Active”. The IC50 (A-431 [2]) was 6 µM, the Activity (MDA-MB-435) was “Active” and the Activity [3] was “inactive”.
With `O=C(CSc1nc(O)cc(-c2ccccc2)n1)N1c2ccccc2CCc2ccccc21` the Activity [1] was 41.1%, the Activity (MDA-MB-468) was “Active” and the Activity (A-431 [4]) was “Active”. The Activity (BT-474) was “Active”, the Activity (MDA-MB-435) was “Active” and the Activity [3] was “inactive”.
With `C=CCOc1ccc2c(c1)C(=NO)c1cc(OCC=C)ccc1-2` the Activity [1] was 55.3%, the Activity (MDA-MB-468) was “Active” and the Activity (A-431 [4]) was “Active”. The Activity (BT-474) was “Active”, the Activity (MDA-MB-435) was “Active” and the Activity [3] was “inactive”.
`Cc1ccc(-c2cc(NC(=O)c3cccs3)[nH]n2)cc1` was tested, and the Activity [1] was 44.1%, the Activity (MDA-MB-468) was “inactive” and the Activity (A-431 [4]) was “inactive”. For the same compound, the Activity (BT-474) was “inactive”, the Activity (MDA-MB-435) was “inactive” and the Activity [3] was “inactive”.
`Nc1[nH]nc2nc(-c3ccco3)c3c(c12)CCCC3` was tested, and the Activity [1] was 44.5%, the Activity (MDA-MB-468) was “Active” and the Activity (A-431 [4]) was “Active”. For the same compound, the Activity (BT-474) was “Active”, the Activity (MDA-MB-435) was “Active” and the Activity [3] was “inactive”.
For `Oc1[nH]c2ccc(I)cc2c1/N=N/c1cccc2cccnc12`, the Activity [1] was 50%, the Activity (MDA-MB-468) was “Active” and the Activity (A-431 [4]) was “Active”. For the same compound, the Activity (BT-474) was “Active”, the IC50 (A-431 [2]) was 1 µM and the Activity (MDA-MB-435) was “Active”. For the same compound, the Activity [3] was “inactive”.
In the case of `Cc1cccc(-n2ncc3c(NCc4ccc5c(c4)OCO5)ncnc32)c1`, the Activity [1] is reported as 48.4%, the Activity (MDA-MB-468) is reported as “Active” and the IC50 [5] is reported as 15 µM. For the same compound, the Activity (A-431 [4]) was “Active”, the Activity (BT-474) was “Active” and the Activity (MDA-MB-435) was “Active”. The Activity [3] was 40%.
